Results: ChEMBL document CHEMBL1142566, “Natural and synthetic 2,2-dimethylpyranocoumarins with antibacterial activity” (2005)
Calls of active or inactive are those of the source. No cut-off for these calls is given here.

Assays:
Type in all cases: functional
[1] = tested on: Staphylococcus aureus; experiment: Antimicrobial activity against Staphylococcus aureus ATCC 25923 after 24 hrs by disk diffusion assay
Method in brief: (§1)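 Bauer-Kirby disk diffusion on trypticase Mueller-Hinton agar. Plates were seeded with ATCC reference strains to a final 10⁷ cell/mL. Test compounds were dissolved in DMSO and applied to 6 mm paper disks, with solvent-only disks as negative control. Plates were incubated 24 h at 37 °C. Inhibition zone diameter (mm) was averaged over three experiments and scored <7 (-), 7-10 (+), 11-16 (++), >16 (+++).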

[2] = tested on: Staphylococcus epidermidis; experiment: Antimicrobial activity against Staphylococcus epidermidis ATCC 12228 after 24 hrs by disk diffusion assay; method in brief: as §1
[3] = tested on: Pseudomonas aeruginosa; experiment: Antimicrobial activity against Pseudomonas aeruginosa ATCC 27853 after 24 hrs by disk diffusion assay; method in brief: as §1
[4] = tested on: Enterobacter cloacae; experiment: Antimicrobial activity against Enterobacter cloacae ATCC 13047 after 24 hrs by disk diffusion assay; method in brief: as §1
[5] = tested on: Escherichia coli; experiment: Antimicrobial activity against Escherichia coli ATCC 25922 after 24 hrs by disk diffusion assay; method in brief: as §1
[6] = tested on: Proteus mirabilis; experiment: Antimicrobial activity against Proteus mirabilis after 24 hrs by disk diffusion assay; method in brief: as §1
[7] = tested on: Klebsiella pneumoniae; experiment: Antimicrobial activity against Klebsiella pneumoniae ATCC 13883 after 24 hrs by disk diffusion assay; method in brief: as §1

| SMILES | inhibition zone (IZ) [1] [mm] | inhibition zone (IZ) [2] [mm] | inhibition zone (IZ) [3] [mm] | inhibition zone (IZ) [4] [mm] | inhibition zone (IZ) [5] [mm] | inhibition zone (IZ) [6] [mm] | inhibition zone (IZ) [7] [mm] | Activity [1] | Activity [2] | Activity [3] | Activity [4] | Activity [5] | Activity [6] | Activity [7] |
| --- | --- | --- | --- | --- | --- | --- | --- | --- | --- | --- | --- | --- | --- | --- |
| COc1cc2oc(=O)ccc2c2c1C=CC(C)(C)O2 [ALLOXANTHOXYLETIN] | 7 | 7 | 11 | 7 | 7 | 7 | 7 | – | – | – | – | – | – | – |
| CC(=O)OC1CC(C)(C)Oc2ccc3ccc(=O)oc3c21 (stereo not given) | – | – | – | – | – | – | – | inactive | inactive | inactive | inactive | inactive | inactive | inactive |
| CC(=O)O[C@H]1c2c(ccc3ccc(=O)oc23)OC(C)(C)[C@@H]1Br | 11 | 11 | <7 | <7 | <7 | 7 | <7 | – | – | – | – | – | – | – |
| CC1(C)Oc2ccc3ccc(=O)oc3c2[C@H](O)[C@H]1Br | – | – | – | – | – | – | – | inactive | inactive | inactive | inactive | inactive | inactive | inactive |
| CC(=O)Oc1cc(OC(C)=O)c2ccc(=O)oc2c1 | 7 | 11 | 7 | 7 | 7 | 7 | 7 | – | – | – | – | – | – | – |
| CC1(C)Oc2ccc3ccc(=O)oc3c2[C@H](OC(=O)c2ccccc2)[C@H]1Br | 7 | 7 | 7 | 7 | 7 | 7 | 7 | – | – | – | – | – | – | – |
| CC1(C)C=Cc2c(cc(O)c3ccc(=O)oc23)O1 | – | – | – | – | – | – | – | inactive | inactive | inactive | inactive | inactive | inactive | inactive |
| COc1cc2c(c3oc(=O)ccc13)C(O)CC(C)(C)O2 (racemic) | – | – | – | – | – | – | – | inactive | inactive | inactive | inactive | inactive | inactive | inactive |
| CC1(C)C=Cc2c(c3c(c4ccc(=O)oc24)OC(C)(C)C=C3)O1 [DIPETALOLACTONE] | 11 | 7 | 11 | 7 | 7 | 7 | 7 | – | – | – | – | – | – | – |
| O=C(O)[C@H]1/C(=C/CO)O[C@@H]2CC(=O)N21 [CLAVULANIC ACID] | >16 | >16 | >16 | >16 | >16 | – | > 16 | – | – | – | – | – | – | – |
| COc1cc2c(c3oc(=O)ccc13)C=CC(C)(C)O2 | 7 | 7 | 11 | 7 | 7 | 11 | 7 | – | – | – | – | – | – | – |
| O=c1ccc2c(O)cc(O)cc2o1 | 7 | 7 | 7 | 7 | 7 | 7 | 7 | – | – | – | – | – | – | – |
| CC1(C)C=Cc2c(ccc3ccc(=O)oc23)O1 | – | – | – | – | – | – | – | inactive | inactive | inactive | inactive | inactive | inactive | inactive |
| CC1(C)S[C@@H]2[C@H](NC(=O)[C@H](N)c3ccc(O)cc3)C(=O)N2[C@H]1C(=O)O [AMOXICILLIN] | >16 | >16 | >16 | >16 | >16 | – | 11 | – | – | – | – | – | – | – |
| CC(=O)Oc1cc2oc(=O)ccc2c2c1C=CC(C)(C)O2 | 7 | 7 | 7 | 7 | 7 | 7 | 7 | – | – | – | – | – | – | – |
| CC(=O)O[C@H]1c2c(ccc3ccc(=O)oc23)OC(C)(C)[C@H]1OC(C)=O | – | – | – | – | – | – | – | inactive | inactive | inactive | inactive | inactive | inactive | inactive |
| CC1(C)C=Cc2c(O)cc3oc(=O)ccc3c2O1 | – | – | – | – | – | – | – | inactive | inactive | inactive | inactive | inactive | inactive | inactive |
| CCN[C@@H]1C[C@H](N)[C@@H](O[C@H]2OC(CN)=CC[C@H]2N)[C@H](O)[C@H]1O[C@H]1OC[C@](C)(O)[C@H](NC)[C@H]1O [NETILMICIN] | >16 | >16 | >16 | >16 | >16 | – | 11 | – | – | – | – | – | – | – |
| CC(=O)Oc1cc2c(c3oc(=O)ccc13)C=CC(C)(C)O2 | 7 | 7 | 7 | 7 | 7 | 7 | 7 | – | – | – | – | – | – | – |
| COc1cc2c(c3oc(=O)ccc13)[C@H](O)[C@@H](Br)C(C)(C)O2 (racemic) | 7 | 7 | 11 | 7 | 7 | 7 | 7 | – | – | – | – | – | – | – |
| CC1(C)C=Cc2cc3ccc(=O)oc3cc2O1 | – | – | – | – | – | – | – | inactive | inactive | inactive | inactive | inactive | inactive | inactive |
| COc1cc2c(c3oc(=O)ccc13)[C@H](O)[C@H](O)C(C)(C)O2 (racemic) | – | – | – | – | – | – | – | inactive | inactive | inactive | inactive | inactive | inactive | inactive |
| COc1cc2c(c3oc(=O)ccc13)C(OC(C)=O)CC(C)(C)O2 (racemic) | 11 | 11 | <7 | <7 | <7 | 7 | <7 | – | – | – | – | – | – | – |
| CC1(C)CC(O)c2c(ccc3ccc(=O)oc23)O1 (stereo not given) | – | – | – | – | – | – | – | inactive | inactive | inactive | inactive | inactive | inactive | inactive |
| COc1cc2c(c3oc(=O)ccc13)[C@H](OC(C)=O)[C@@H](Br)C(C)(C)O2 (racemic) | 7 | 11 | <7 | <7 | <7 | 7 | <7 | – | – | – | – | – | – | – |
| COc1cc2c(c3oc(=O)ccc13)[C@H](OC(=O)c1ccccc1)[C@@H](Br)C(C)(C)O2 (racemic) | 7 | 7 | 11 | 7 | 7 | 7 | 7 | – | – | – | – | – | – | – |
| COc1cc(OC)c2ccc(=O)oc2c1 [CITROPTEN] | 7 | 11 | 11 | 7 | 7 | 7 | 7 | – | – | – | – | – | – | – |
| COc1cc2c(c3oc(=O)ccc13)[C@H](OC(C)=O)[C@H](OC(C)=O)C(C)(C)O2 (racemic) | – | – | – | – | – | – | – | inactive | inactive | inactive | inactive | inactive | inactive | inactive |
| CC1(C)Oc2ccc3ccc(=O)oc3c2[C@H](O)[C@@H]1O | – | – | – | – | – | – | – | inactive | inactive | inactive | inactive | inactive | inactive | inactive |
